Measurements published in ChEMBL document CHEMBL1148334, “Design and synthesis of novel biologically active thrombin receptor non-peptide mimetics based on the pharmacophoric cluster Phe/Arg/NH2 of the Ser42-Phe-Leu-Leu-Arg46 motif sequence: platelet aggregation and relaxant activities” (J Med Chem, 2004).

Assays:
Homo sapiens [1] = species: Homo sapiens; assay: In vitro inhibitory concentration against thrombin-induced platelet aggregation in human platelet-rich plasma in presence of thrombin at 0.20 IU/mL; assay type: functional
How it was run: (§1)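 Healthy drug-free donors' venous blood centrifuged 800 rpm 8 min RT; PRP diluted with PPP to 2 × 10⁸ platelets/mL, one donor per series. PRP stirred (1100 rpm) with compound 0.05-1 mM ≥4 min, then bovine thrombin added at 37 °C; light transmittance recorded 4 min, PPP = 100%, PRP = 0%. Studies finished within 1 h of collection.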

Homo sapiens [2] = species: Homo sapiens; assay: In vitro inhibitory concentration against thrombin-induced platelet aggregation in human platelet-rich plasma in presence of thrombin at 0.25 IU/mL; assay type: functional; how it was run: as §1
Homo sapiens [3] = species: Homo sapiens; assay: In vitro inhibitory concentration against thrombin-induced platelet aggregation in human platelet-rich plasma in presence of thrombin at 0.30 IU/mL; assay type: functional; how it was run: as §1
Rattus norvegicus [4] = species: Rattus norvegicus; assay: Contraction in isolated rat aortic rings without endothelium at 10-100 uM concentration; Range is 2-3%; assay type: functional, Aorta
How it was run: (§2)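 Thoracic aorta of adult male Wistar rats cut into 2 mm rings, one with intact and one with mechanically removed endothelium. Superfused 1 mL/min with modified Tyrode-type buffer, 37 °C, pH 7.44, carbogen; basal tension 2 g, isometric force. Endothelium checked with 1 µM carbachol against 1 µM phenylephrine. Compounds added 30 min after perfusion, on phenylephrine tone; some rings pretreated with 300 µM L-NAME. Mean ± SEM.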

Rattus norvegicus [5] = species: Rattus norvegicus; assay: Maximal relaxing effect in isolated rat aortic rings with endothelium precontracted with 1 uM phenylephrine at 0.1-100 uM concentration; Range is 1.8-40.7%; assay type: functional, Aorta; how it was run: as §2
[6] = Relative potency (REC) is the ratio of concentration of compound to the concentration of SFLLR-NH2 for producing equal relaxing effect on the isolated rat aortic rings; assay type: functional, Aorta
Homo sapiens [7] = species: Homo sapiens; assay: Inhibitory concentration against SFLLR-NH2 (2.5 uM) induced platelet aggregation in human platelet-rich plasma; assay type: functional, organism-based
How it was run: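 Human PRP (2 × 10⁸ platelets/mL, healthy donors) stirred with compound, then aggregation triggered by SFLLR-NH₂ 2.5 µM instead of thrombin; optical aggregometry read-out.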

Rattus norvegicus [8] = species: Rattus norvegicus; assay: Maximal relaxing effect of compound in isolated rat aortic rings precontracted with 1 uM phenylephrine at 100 uM concentration; assay type: functional, Aorta; how it was run: as §2
Rattus norvegicus [9] = species: Rattus norvegicus; assay: Maximal relaxing effect of compound in isolated rat aortic rings precontracted phenylephrine at 100 uM concentration; assay type: functional, Aorta; how it was run: as §2
Rattus norvegicus [10] = species: Rattus norvegicus; assay: Maximal relaxing effect in isolated rat aortic rings with endothelium precontracted with 1 uM phenylephrine at 0.1-100 uM concentration; Range is 1.3-42.7%; assay type: functional, Aorta; how it was run: as §2
Rattus norvegicus [11] = species: Rattus norvegicus; assay: Maximal relaxing effect in isolated rat aortic rings without endothelium precontracted with 1 uM phenylephrine at 0.1-100 uM concentration; Range is 2.3-14%; assay type: functional, Aorta; how it was run: as §2
Rattus norvegicus [12] = species: Rattus norvegicus; assay: Relaxing effect dependent on nitric oxide in isolated rat aortic rings at 0.1-100 uM compound concentration; Range is 0-25%; assay type: functional, Aorta; how it was run: as §2
Rattus norvegicus [13] = species: Rattus norvegicus; assay: Reduction of maximal relaxing response in isolated rat aortic rings precontracted with Nomega-nitro-L-arginine (L-NAME) at 0.1-100 uM concentration; Range is 17-18%; assay type: functional, Aorta; how it was run: as §2

Row | IC50 (Homo sapiens [1]) | IC50 (Homo sapiens [2]) | IC50 (Homo sapiens [3]) | IC50 (Homo sapiens [7]) | Compound | Contraction (Rattus norvegicus [4]) | Max efficacy (Rattus norvegicus [5]) | Relative potency [6] | Max efficacy (Rattus norvegicus [8]) | Max efficacy (Rattus norvegicus [9]) | Max efficacy (Rattus norvegicus [10]) | Max efficacy (Rattus norvegicus [11]) | Relaxation (Rattus norvegicus [12]) | Reduction (Rattus norvegicus [13])
1 | 420 µM | 340 µM | 390 µM |  | NC(N)=NCCCCCC(=O)NC1CCN(C(=O)C(N)Cc2ccccc2)C1 (stereo not given) | 3% | 40.7% | 24 |  |  |  |  |  | 
2 | 460 µM | 510 µM | 440 µM | 780 µM | N=C(N)NCCCCCC(=O)N1CCN(C(=O)Cc2ccccc2)CC1 |  |  | 0.19 | 81% |  |  |  |  | 
3 | 120 µM | 90 µM | 240 µM | 370 µM | NC(N)=NCCCCCC(=O)N1CCN(C(=O)C(N)Cc2ccccc2)CC1 (stereo not given) |  |  | 38.2 |  |  |  |  |  | 
4 | 140 µM | > 250 µM | > 250 µM |  | N=C(N)NCCCCCC(=O)NCC1CCN(C(=O)Cc2ccccc2)CC1 |  |  | 0.06 | 91.4% |  |  |  |  | 
5 | 110 µM | 120 µM | 210 µM |  | N=C(N)NCCCCCC(=O)NC1CCN(C(=O)Cc2ccccc2)C1 (stereo not given) |  |  | 17.3 |  | 37.5% |  |  |  | 
6 | > 1000 µM | > 1000 µM | 870 µM |  | NC(N)=NCCCCCC(=O)NCC1CCN(C(=O)C(N)Cc2ccccc2)CC1 (stereo not given) |  |  | 13.6 |  |  | 42.7% | 14% | 25% | 18%
